Test results published in article PMC8542630 (Cell chemical biology, 2021).

Experiments:
[1] = target: T1, GFP-Sc-Dyn AAA4 E/Q (E2819Q) (Saccharomyces cerevisiae, UniProt P36022, E2819Q); test: Microscale thermophoresis; format: binding, S. cerevisiae
[2] = target: GFP-Sc-Dyn AAA4 E/Q (E2819Q); test: NADH-coupled steady-state ATPase assay, GFP-Sc-Dyn AAA4 E/Q mutant; format: biochemical, S. cerevisiae; details: 1 mM MgATP, n=3
[3] = target: T1, GFP-Sc-Dyn AAA4 E/Q (E2819Q); test: as above; format: biochemical, S. cerevisiae
Mm-VCP/p97 = Mm-VCP/p97 (Mus musculus, UniProt Q01853); test: NADH-coupled steady-state ATPase assay, Mm-VCP/p97; format: biochemical, M. musculus
GFP-Sc-Dyn [4] = target: T2, GFP-Sc-Dyn (Saccharomyces cerevisiae, UniProt P36022); test: Microtubule gliding assay; format: biochemical, S. cerevisiae; details: 25 μM compound
GFP-Sc-Dyn [5] = target: T2, GFP-Sc-Dyn; test: NADH-coupled steady-state ATPase assay, GFP-Sc-Dyn basal ATPase; format: biochemical, S. cerevisiae
Hs-dynein 1 [6] = target: T3, Hs-dynein 1 (Homo sapiens, UniProt Q14204); test: Radioactive ATPase assay, microtubule-stimulated ATPase activity of Hs-dynein 1; format: biochemical
Procedure, shortened: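 Radioactive ATPase assay with Hs-dynein 1 (His6, aa 1320–4646; 30 nM) in the presence of microtubules. Reaction time was 45 min, and rates with test compound were normalised to DMSO control.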

Hs-FIGL1 = target: T4, Hs-FIGL1 (Homo sapiens, UniProt Q6PIW4); test: NADH-coupled steady-state ATPase assay, Hs-FIGL1; format: biochemical, H. sapiens
T4 sequence (Q6PIW4 288-674): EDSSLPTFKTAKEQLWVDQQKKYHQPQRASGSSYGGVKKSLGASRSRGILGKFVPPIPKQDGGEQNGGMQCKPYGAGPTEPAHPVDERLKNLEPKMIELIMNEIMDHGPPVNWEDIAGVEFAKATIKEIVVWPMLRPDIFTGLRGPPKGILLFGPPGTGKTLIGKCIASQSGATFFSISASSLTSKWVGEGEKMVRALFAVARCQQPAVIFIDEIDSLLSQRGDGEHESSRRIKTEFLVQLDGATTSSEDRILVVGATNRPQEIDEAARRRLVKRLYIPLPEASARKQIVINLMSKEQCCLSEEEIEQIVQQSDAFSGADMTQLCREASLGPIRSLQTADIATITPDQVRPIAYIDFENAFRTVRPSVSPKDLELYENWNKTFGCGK
Procedure, shortened: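 Recombinant Hs-FIGL1 (50 nM; E. coli-expressed) in 25 mM Na-MES pH 6.5, 70 mM KOAc, 20 mM (NH4)2SO4, 5 mM Mg(OAc)2, 1 mM TCEP, 0.01% Triton X-100, with NADH/PEP/pyruvate kinase/lactate dehydrogenase coupling system. Protein preincubated 10 min at RT with test compound, then MgATP added. NADH fluorescence (ex 340, em 440 nm) slope converted to ATPase rate with an ADP standard curve.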

Sc-Dyn-lyso = Sc-Dyn-lyso (Saccharomyces cerevisiae, UniProt P36022); test: NADH-coupled steady-state ATPase assay, Sc-Dyn-lyso; format: biochemical, S. cerevisiae
Procedure, shortened: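 Ten-dose DMSO serial dilution of test compound (stock top 4 mM) was preincubated 10 min at RT. MgATP (10 mM stock) started the reaction, and NADH fluorescence slopes were converted via an ADP standard curve.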

GFP-Sc-Dyn [7] = target: T2, GFP-Sc-Dyn; test: Microscale thermophoresis; format: binding, S. cerevisiae; details: for FNorm, GFP-Sc-Dyn (MST) / ΔFNorm, GFP-Sc-Dyn (MST): mean ± SD; for FNorm, GFP-Sc-Dyn (MST): n=3; for ΔFNorm, GFP-Sc-Dyn (MST): absence of AMPPNP, n=5
[8] = target: Sc-Dyn-lysoMut (AAA1 E/Q) (Saccharomyces cerevisiae, UniProt P36022, E1849Q); test: Microscale thermophoresis; format: binding, S. cerevisiae
Hs-dynein 1 [9] = target: T3, Hs-dynein 1; test: Radioactive ATPase assay, basal ATPase activity of Hs-dynein 1; format: biochemical
Procedure, shortened: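 Hs-dynein 1 motor construct (N-terminal His6, aa 1320–4646) at 30 nM, without microtubules. Radioactive ATPase reaction ran for 45 min with test compound. Percent inhibition was obtained by normalising the ATPase rate with compound to DMSO control.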

[10] = 1% DMSO, 1 mM Mg-ATP, mean ± SD

T3 sequence (Q14204 1320-4646): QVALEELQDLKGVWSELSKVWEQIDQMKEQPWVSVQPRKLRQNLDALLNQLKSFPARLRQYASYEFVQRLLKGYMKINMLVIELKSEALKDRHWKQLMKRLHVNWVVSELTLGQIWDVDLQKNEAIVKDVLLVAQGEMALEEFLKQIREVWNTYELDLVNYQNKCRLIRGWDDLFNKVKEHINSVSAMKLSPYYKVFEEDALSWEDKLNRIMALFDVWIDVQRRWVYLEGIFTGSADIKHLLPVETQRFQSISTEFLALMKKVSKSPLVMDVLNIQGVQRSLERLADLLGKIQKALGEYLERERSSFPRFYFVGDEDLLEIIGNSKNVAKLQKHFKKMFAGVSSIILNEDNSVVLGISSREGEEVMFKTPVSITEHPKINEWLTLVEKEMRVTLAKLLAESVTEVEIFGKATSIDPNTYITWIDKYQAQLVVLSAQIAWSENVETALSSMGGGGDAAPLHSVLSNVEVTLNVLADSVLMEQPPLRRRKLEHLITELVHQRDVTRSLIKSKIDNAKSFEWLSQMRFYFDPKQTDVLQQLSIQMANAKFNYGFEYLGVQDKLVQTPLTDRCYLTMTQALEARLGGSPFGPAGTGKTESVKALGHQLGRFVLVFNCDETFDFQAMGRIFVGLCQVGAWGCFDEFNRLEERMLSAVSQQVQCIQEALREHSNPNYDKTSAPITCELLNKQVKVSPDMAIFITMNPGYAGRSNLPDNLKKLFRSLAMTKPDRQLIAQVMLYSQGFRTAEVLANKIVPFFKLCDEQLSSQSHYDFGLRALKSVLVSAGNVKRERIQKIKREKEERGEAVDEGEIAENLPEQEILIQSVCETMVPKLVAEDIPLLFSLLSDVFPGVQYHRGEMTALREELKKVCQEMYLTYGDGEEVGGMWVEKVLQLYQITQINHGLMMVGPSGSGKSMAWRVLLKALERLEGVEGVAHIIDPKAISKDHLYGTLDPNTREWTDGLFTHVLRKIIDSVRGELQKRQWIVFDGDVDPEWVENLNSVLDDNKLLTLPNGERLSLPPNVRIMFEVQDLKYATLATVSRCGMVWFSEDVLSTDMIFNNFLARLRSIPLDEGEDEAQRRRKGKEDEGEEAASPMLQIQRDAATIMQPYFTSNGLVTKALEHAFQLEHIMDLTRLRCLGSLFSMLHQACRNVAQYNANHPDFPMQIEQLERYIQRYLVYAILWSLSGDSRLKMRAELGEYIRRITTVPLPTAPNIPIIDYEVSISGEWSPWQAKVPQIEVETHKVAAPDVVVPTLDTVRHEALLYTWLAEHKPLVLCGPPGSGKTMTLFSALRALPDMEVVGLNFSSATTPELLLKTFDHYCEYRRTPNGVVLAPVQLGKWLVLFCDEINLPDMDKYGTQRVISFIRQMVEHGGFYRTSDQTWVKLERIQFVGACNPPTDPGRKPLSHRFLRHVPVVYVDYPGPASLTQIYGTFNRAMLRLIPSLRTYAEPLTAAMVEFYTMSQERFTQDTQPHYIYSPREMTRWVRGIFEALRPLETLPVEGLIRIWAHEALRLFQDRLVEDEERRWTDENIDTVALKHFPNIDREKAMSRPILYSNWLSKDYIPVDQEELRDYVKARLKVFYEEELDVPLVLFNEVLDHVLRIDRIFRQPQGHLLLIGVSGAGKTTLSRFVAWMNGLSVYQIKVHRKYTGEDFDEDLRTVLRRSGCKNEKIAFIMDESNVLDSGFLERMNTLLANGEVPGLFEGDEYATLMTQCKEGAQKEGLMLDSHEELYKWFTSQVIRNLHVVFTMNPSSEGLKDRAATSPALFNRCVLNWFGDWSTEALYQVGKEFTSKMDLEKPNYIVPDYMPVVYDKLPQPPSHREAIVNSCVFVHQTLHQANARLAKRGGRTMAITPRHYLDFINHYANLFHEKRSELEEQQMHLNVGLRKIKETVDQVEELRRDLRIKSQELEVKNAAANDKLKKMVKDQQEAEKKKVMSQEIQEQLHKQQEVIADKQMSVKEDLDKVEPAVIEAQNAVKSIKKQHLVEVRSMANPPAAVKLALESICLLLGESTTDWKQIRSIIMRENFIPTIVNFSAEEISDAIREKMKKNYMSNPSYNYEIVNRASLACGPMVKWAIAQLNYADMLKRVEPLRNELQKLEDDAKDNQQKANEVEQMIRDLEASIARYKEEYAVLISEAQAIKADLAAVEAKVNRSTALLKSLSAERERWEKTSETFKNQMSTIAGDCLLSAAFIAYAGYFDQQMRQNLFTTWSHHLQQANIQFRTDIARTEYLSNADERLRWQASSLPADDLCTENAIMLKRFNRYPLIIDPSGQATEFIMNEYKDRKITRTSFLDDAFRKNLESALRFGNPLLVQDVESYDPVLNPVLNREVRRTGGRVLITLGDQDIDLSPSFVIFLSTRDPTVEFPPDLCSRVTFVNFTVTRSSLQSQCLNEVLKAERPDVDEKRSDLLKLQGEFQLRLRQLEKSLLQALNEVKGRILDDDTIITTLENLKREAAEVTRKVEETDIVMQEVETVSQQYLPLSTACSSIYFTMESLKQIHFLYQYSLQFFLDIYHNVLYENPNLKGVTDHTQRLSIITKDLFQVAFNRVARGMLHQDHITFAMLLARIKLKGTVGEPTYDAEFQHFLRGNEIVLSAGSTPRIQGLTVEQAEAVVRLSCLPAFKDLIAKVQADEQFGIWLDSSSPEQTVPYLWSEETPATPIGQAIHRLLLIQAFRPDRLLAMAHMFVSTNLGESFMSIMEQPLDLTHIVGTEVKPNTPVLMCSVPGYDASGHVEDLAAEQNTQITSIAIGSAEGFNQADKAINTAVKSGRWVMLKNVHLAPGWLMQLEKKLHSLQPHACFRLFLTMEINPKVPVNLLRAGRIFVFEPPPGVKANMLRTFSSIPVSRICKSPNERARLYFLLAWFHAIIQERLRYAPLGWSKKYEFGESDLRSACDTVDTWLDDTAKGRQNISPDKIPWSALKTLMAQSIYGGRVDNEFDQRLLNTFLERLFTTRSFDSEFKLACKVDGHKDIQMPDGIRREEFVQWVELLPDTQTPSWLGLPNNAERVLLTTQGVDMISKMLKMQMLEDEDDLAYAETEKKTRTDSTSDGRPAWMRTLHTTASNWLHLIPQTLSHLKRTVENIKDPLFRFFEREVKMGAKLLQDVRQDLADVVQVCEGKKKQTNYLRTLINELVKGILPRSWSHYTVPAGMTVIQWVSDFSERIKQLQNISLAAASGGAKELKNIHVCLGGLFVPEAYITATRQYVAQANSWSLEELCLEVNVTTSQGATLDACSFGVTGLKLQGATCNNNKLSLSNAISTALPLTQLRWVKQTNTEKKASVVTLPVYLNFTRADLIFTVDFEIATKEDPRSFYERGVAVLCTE
Chain of Mm-VCP/p97 (Q01853 whole entry): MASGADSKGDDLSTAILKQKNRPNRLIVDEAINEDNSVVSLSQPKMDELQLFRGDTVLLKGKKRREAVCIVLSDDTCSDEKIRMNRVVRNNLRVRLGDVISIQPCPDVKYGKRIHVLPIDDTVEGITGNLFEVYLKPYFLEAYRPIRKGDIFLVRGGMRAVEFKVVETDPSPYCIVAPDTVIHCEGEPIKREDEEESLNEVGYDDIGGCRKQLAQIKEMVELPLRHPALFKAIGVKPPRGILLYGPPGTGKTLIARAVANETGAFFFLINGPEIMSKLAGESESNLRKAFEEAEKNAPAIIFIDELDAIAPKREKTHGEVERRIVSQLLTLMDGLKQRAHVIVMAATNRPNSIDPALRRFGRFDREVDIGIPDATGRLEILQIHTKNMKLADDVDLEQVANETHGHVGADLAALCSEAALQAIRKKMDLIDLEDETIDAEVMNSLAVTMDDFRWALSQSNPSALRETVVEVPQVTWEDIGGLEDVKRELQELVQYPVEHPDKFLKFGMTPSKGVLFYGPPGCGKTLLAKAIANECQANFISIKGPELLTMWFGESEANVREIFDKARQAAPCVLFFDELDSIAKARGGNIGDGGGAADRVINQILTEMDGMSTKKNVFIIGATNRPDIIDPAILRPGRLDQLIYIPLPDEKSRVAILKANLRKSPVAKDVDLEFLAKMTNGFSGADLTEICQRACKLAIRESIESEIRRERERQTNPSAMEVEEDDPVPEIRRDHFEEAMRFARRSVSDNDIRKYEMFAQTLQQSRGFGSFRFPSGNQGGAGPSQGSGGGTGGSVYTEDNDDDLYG

## N#Cc1c(C2(c3ccc(Cl)cc3)CC2)nn2c(=O)c(Oc3cccc(Br)c3)c[nH]c12 [compound 20, 6-(3-bromophenoxy)-2-[1-(4-chlorophenyl)cyclopropyl]-7-oxo-4H-pyrazolo[1,5-a]pyrimidine-3-carbonitrile]
[1]
  EC50: > 200 µM
[2]
  IC50 fold lower than that of GFP-Sc-Dyn, AAA4 E/Q mutant: ~ 5 fold
[3]
  IC50: 2.9 ± 0.3 µM
Mm-VCP/p97; 20 μM, 1 mM MgATP
  Reduction of ATPase activity, Mm-VCP: < 25%
Mm-VCP/p97; compound 20 μM, mean ± SD, n=3
  Percent steady-state ATPase activity, Mm-p97: 99 ± 7.9%
GFP-Sc-Dyn [4]
  Time until most microtubules become immotile: ≤ 30 min
GFP-Sc-Dyn [4]; [10]
  Microtubule gliding velocity, 30 minutes after treatment: 3 ± 5
  Microtubule gliding velocity, immediately after treatment: 35 ± 19
GFP-Sc-Dyn [5]
  IC50: 14 ± 1 µM
Hs-dynein 1 [6]
  IC50: ~10 µM
Hs-FIGL1; compound 20 μM, mean ± SD, n=3
  Percent steady-state ATPase activity, Hs-FIGL: 15 ± 11%
Hs-FIGL1; read-out: Inhibition of ATPase activity, Hs-FIGL1
  inhibition at 20 µM: ~85%
Sc-Dyn-lyso
  IC50: 15 ± 3.1 µM
GFP-Sc-Dyn [7]; 12.5 μM compound, AMPPNP 100 μM
  FNorm, GFP-Sc-Dyn (MST): 0.8 ± 2
GFP-Sc-Dyn [7]; 12.5 μM compound, AMPPNP 1 mM
  FNorm, GFP-Sc-Dyn (MST): 1.9 ± 1.2
GFP-Sc-Dyn [7]; 12.5 μM compound
  ΔFNorm, GFP-Sc-Dyn (MST): 3.0 ± 5.0
GFP-Sc-Dyn [7]; 25 μM compound, AMPPNP 100 μM
  FNorm, GFP-Sc-Dyn (MST): 2.4 ± 2.3
GFP-Sc-Dyn [7]; 25 μM compound, AMPPNP 1 mM
  FNorm, GFP-Sc-Dyn (MST): 0.1 ± 1
GFP-Sc-Dyn [7]; 25 μM compound
  ΔFNorm, GFP-Sc-Dyn (MST): 6.7 ± 5.2
GFP-Sc-Dyn [7]; 50 μM compound 20, AMPPNP 1 mM
  ΔFNorm lower than that of the WT control: ~ 93%
GFP-Sc-Dyn [7]; 50 μM compound, AMPPNP 100 μM
  FNorm, GFP-Sc-Dyn (MST): 9.3 ± 2.3
GFP-Sc-Dyn [7]; 50 μM compound, AMPPNP 1 mM
  FNorm, GFP-Sc-Dyn (MST): 1.2 ± 2
GFP-Sc-Dyn [7]; 50 μM compound
  ΔFNorm, GFP-Sc-Dyn (MST): 16 ± 2.8
GFP-Sc-Dyn [7]; EC50, binding to GFP-Sc-Dyn (MST), mean ± 95% CI, n=9, Figures 5D-E
  EC50: 70 ± 31 µM
GFP-Sc-Dyn [7]; EC50, binding to WT GFP-Sc-Dyn (MST), mean ± 95% CI, n=4, Figure 5N, compared with V2391S/M2732S mutant
  EC50: 36 ± 7.8 µM
GFP-Sc-Dyn [7]; mean ± 95% CI, n=9
  Hill slope, binding to GFP-Sc-Dyn (MST): 1.7 ± 0.6
[8]
  EC50: 34 ± 11 µM
Hs-dynein 1 [9]
  IC50: 12 ± 9.3 µM
Hs-dynein 1 [9]; compounds tested at 20 μM, 1 mM MgATP, no microtubules, n=2
  Inhibition of Hs-dynein 1 basal ATPase activity (in words): most active
